Holding throughout (type): functional, tissue-based
The target in assay [1] is T1, Histamine H1 receptor (Cavia porcellus, UniProt P31389). Description: Compound was tested in vitro for histamine H1-antagonist activity against histamine-induced contractions on isolated guinea pig ileum. In a few lines: (§1)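 Isolated ileum from guinea pigs of either sex (~250 g), tested with racemates. Percent inhibition is taken against the submaximal contraction to 0.5 μM histamine without drug, with six observations per drug concentration. IC50 is the concentration giving 50% inhibition. pA2 = −log KB by Schild, where KB = B/(x−1) and x is the histamine half-maximal concentration ratio with/without antagonist.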

Assay [2] concerns the target T1, Histamine H1 receptor. In words: (§2) In vitro for histamine H1 receptor antagonist activity against histamine-induced contractions on isolated guinea pig ileum. The essentials:
as §1

In assay [3] the target is T1, Histamine H1 receptor. The assay is described as §2. The settings on record: read-out: pA2 (converted).

Each structure is given as a SMILES string.

T1 sequence (P31389 whole entry): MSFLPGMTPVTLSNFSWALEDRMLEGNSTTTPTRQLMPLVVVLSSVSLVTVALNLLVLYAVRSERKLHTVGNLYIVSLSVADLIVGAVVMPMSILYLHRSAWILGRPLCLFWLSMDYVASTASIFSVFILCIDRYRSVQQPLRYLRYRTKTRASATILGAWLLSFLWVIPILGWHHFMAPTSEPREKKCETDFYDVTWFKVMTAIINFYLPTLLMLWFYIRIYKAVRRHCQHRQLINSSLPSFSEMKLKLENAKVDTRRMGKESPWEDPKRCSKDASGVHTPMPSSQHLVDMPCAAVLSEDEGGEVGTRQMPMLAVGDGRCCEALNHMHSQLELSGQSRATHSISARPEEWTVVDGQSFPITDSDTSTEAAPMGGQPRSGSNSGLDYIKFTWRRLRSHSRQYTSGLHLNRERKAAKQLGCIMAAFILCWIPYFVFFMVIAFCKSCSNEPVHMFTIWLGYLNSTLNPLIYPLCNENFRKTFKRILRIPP

For orientation: IC50 means the midpoint of a concentration-inhibition curve. The low end stands for higher potency, the high end for lower potency. Turning to `CN(C)CCCN1C(=O)CSC1c1ccncc1` (configuration not stated), the IC50 against Histamine H1 receptor [1] is > 100000 nM.

Take `CN(C)CCCN1C(=O)CSC1c1cccc([N+](=O)[O-])c1` (configuration not stated): the IC50 on Histamine H1 receptor [2] is > 100000 nM. Also, the Kb at Histamine H1 receptor [3] was 3980 nM.

`CN(C)CCCN1C(=O)CSC1c1ccccc1` (configuration not stated) had an IC50 against Histamine H1 receptor [2] of 20000 nM. Further, at Histamine H1 receptor [3], the Kb was 39.8 nM.

For `CC(C)c1ccc(C2SCC(=O)N2CCCN(C)C)cc1` (configuration not stated), inhibition at Histamine H1 receptor [2] was half-maximal at 1000 nM (IC50). The Kb at Histamine H1 receptor [3] is 2 nM.

`COc1cccc(C2SCC(=O)N2CCCN(C)C)c1` (configuration not stated) displayed an IC50 at Histamine H1 receptor [2] of 25000 nM. The Kb on Histamine H1 receptor [3] was 398 nM.

`CN(C)CCCN1C(=O)CSC1c1ccc(Br)cc1` (configuration not stated): inhibition against Histamine H1 receptor [2] was half-maximal at 2300 nM (IC50). Besides, the Kb at Histamine H1 receptor [3] is 39.8 nM.

For the molecule `COc1ccc(C2SCC(=O)N2CCCN(C)C)cc1` (configuration not stated), the IC50 at Histamine H1 receptor [2] was > 100000 nM. On Histamine H1 receptor [3], the Kb was 10000 nM.

For the molecule `CN(C)CCCN1C(=O)CSC1c1ccc(F)cc1` (configuration not stated), it took 24000 nM to reach half-maximal inhibition on Histamine H1 receptor [2] (IC50). The Kb at Histamine H1 receptor [3] was 79.4 nM.

As for `CN(C)CCCN1C(=O)CSC1c1ccc([N+](=O)[O-])cc1` (configuration not stated), at Histamine H1 receptor [2], the IC50 was > 100000 nM. Also, on Histamine H1 receptor [3], the Kb is 6310 nM.

As to `CN(C)CCCN1C(=O)CSC1c1cccc(F)c1` (configuration not stated), half-maximal inhibition against Histamine H1 receptor [2] (IC50) required 3100 nM. On Histamine H1 receptor [3], the Kb was 398 nM.

`CN(C)CCCN1C(=O)CSC1c1ccc(N)cc1` (configuration not stated) registered an IC50 against Histamine H1 receptor [2] of 40000 nM. In addition, the Kb at Histamine H1 receptor [3] was 1000 nM.

The molecule `Cc1ccc(C2SCC(=O)N2CCCN(C)C)cc1` (configuration not stated) came in with an IC50 against Histamine H1 receptor [2] of 1200 nM. The Kb at Histamine H1 receptor [3] was 5.01 nM.

As to `CN(C)CCCN1C(=O)CSC1c1cccc(Br)c1` (configuration not stated), the IC50 against Histamine H1 receptor [2] stood at 60000 nM. For the same molecule, at Histamine H1 receptor [3], the Kb is 398 nM.

Regarding `CN(C)CCCN1C(=O)CSC1c1ccc(Cl)cc1` (configuration not stated), it took 21000 nM to reach half-maximal inhibition on Histamine H1 receptor [2] (IC50). Further, the Kb at Histamine H1 receptor [3] was 2510 nM.

As for `Cc1cccc(C2SCC(=O)N2CCCN(C)C)c1` (configuration not stated), at Histamine H1 receptor [2], the IC50 stood at 5000 nM. Further, the Kb at Histamine H1 receptor [3] is 20 nM.

Molecule `CN(C)CCCN1C(=O)CSC1c1cccc(Cl)c1` (configuration not stated) returned an IC50 on Histamine H1 receptor [2] of 2200 nM. Also, the Kb on Histamine H1 receptor [3] is 631 nM.

For the molecule `CN(C)CCN1C(=O)CSC1c1ccccc1` (configuration not stated), on Histamine H1 receptor [2], the IC50 was > 100000 nM.

The record behind these values is ChEMBL document CHEMBL1125507, “Synthesis and antihistaminic activity of some thiazolidin-4-ones” (J Med Chem, 1992).
